Activity calls are given as the source filed them.
Columns and labels:
[1] = Ratio of drug level in brain to serum in gerbil at 1 mg/kg, ip after 36 mins; assay type: ADME, organism-based; set-up: dose 1 mg/kg, route intraperitoneal; conditions: gerbillinae
Procedure, shortened: (§1)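 Gerbils given single IP dose in 100% PEG-400 (0.1–30 mg/kg); brain and serum sampled 36 min post-dose, matching the interval from dosing to end of forced swim test. Drug concentrations (nM) measured in each matrix and brain-to-serum ratio calculated; mean of n = 3 with SD.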

Substance-K receptor = target: T1, Substance-K receptor (Homo sapiens, UniProt P21452); test: Inhibition of NK2 receptor (unknown origin)
T1 sequence (P21452 whole entry): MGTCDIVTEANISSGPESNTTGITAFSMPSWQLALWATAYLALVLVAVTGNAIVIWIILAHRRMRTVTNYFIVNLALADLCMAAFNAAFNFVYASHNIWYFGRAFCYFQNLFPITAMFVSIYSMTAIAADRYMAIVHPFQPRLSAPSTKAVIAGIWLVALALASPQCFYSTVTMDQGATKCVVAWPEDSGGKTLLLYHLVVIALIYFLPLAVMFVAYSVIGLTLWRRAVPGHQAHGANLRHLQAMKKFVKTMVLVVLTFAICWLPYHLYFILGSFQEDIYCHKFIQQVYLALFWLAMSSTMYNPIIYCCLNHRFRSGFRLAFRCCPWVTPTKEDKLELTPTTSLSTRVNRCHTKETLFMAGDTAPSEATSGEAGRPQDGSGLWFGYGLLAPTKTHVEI

[2] = Drug uptake in gerbil serum at 0.3 mg/kg, ip after 36 mins; assay type: ADME, organism-based; set-up: dose 0.3 mg/kg, route intraperitoneal; conditions: gerbillinae, read-out: Drug uptake
Procedure, shortened: (§2)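 Gerbils given IP doses as a solution in 100% PEG-400. Brain and serum sampled 36 min post-injection, covering the time from dosing to the end of the behavioral test. Values are means (n = 3) with SD.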

[3] = target: Histamine H1 receptor (Homo sapiens) (UniProt P35367); test: Inhibition of histamine H1 receptor (unknown origin) at 10 uM
Procedure, shortened: (§3)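 Screened at 10 µM in a commercial panel of over 70 receptors. Significance threshold set at ≥50% inhibition.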

Homo sapiens = species: Homo sapiens; test: Inhibition of Na+ channel (unknown origin) at 10 uM; procedure, shortened: as §3
[4] = Drug uptake in gerbil brain at 3 mg/kg, ip after 36 mins; assay type: ADME, organism-based; set-up: dose 3 mg/kg, route intraperitoneal; conditions: gerbillinae, read-out: Drug uptake; procedure, shortened: as §2
[5] = target: T2, Sodium-dependent dopamine transporter (Homo sapiens, UniProt Q01959); test: Inhibition of DAT (unknown origin)
[6] = target: T3, 5-hydroxytryptamine receptor 2B (Homo sapiens, UniProt P41595); conditions: 10 uM
[7] = target: T4, Sodium-dependent noradrenaline transporter (Homo sapiens, UniProt P23975); test: Inhibition of NET (unknown origin)
Neuromedin-K receptor = target: T5, Neuromedin-K receptor (Homo sapiens, UniProt P29371); test: Inhibition of NK3 receptor (unknown origin)
T5 sequence (P29371 whole entry): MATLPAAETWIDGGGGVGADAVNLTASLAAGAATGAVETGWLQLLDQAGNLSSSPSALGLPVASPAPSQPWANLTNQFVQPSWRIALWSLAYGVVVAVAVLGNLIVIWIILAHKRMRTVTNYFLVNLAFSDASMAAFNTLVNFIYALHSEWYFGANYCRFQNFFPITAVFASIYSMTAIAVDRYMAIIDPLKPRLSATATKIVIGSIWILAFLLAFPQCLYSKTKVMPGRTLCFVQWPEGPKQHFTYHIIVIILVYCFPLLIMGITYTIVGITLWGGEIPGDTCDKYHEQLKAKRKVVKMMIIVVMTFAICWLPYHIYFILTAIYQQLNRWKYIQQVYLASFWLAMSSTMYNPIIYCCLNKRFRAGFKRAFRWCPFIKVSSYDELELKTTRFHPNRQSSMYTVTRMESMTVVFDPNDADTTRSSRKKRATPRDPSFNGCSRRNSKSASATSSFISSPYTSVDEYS

Gerbillinae [8] = test: Antidepressant activity in gerbil assessed as decrease in immobility time at 10 to 30 mg/kg, ip administered for 30 mins prior to testing measured for 6 mins by forced swimming test; assay type: functional, organism-based
[9] = Drug uptake in gerbil brain at 1 mg/kg, ip after 36 mins; assay type: ADME, organism-based; set-up: dose 1 mg/kg, route intraperitoneal; conditions: gerbillinae, read-out: Drug uptake; procedure, shortened: as §2
Gerbillinae [10] = test: Antidepressant activity in gerbil assessed as decrease in immobility time at 0.1 mg/kg, ip administered for 30 mins prior to testing measured for 6 mins by forced swimming test relative to vehicle-treated control; assay type: functional, organism-based; set-up: dose 0.1 mg/kg
[11] = target: Sodium-dependent serotonin transporter (Homo sapiens, UniProt P31645); assay type: cell-based, HEK293
[12] = target: T4, Sodium-dependent noradrenaline transporter; test: Inhibition of NET (unknown origin) at 10 uM; procedure, shortened: as §3
[13] = Drug uptake in gerbil brain at 0.1 mg/kg, ip after 36 mins; assay type: ADME, organism-based; set-up: dose 0.1 mg/kg, route intraperitoneal; conditions: gerbillinae, read-out: Drug uptake; procedure, shortened: as §2
[14] = target: T2, Sodium-dependent dopamine transporter; test: Inhibition of DAT (unknown origin) at 10 uM; procedure, shortened: as §3
[15] = target: 5-hydroxytryptamine receptor 2A (Homo sapiens, UniProt P28223); test: Inhibition of 5HT2A receptor (unknown origin)
[16] = Ratio of drug level in brain to serum in gerbil at 30 mg/kg, ip after 36 mins; assay type: ADME, organism-based; set-up: dose 30 mg/kg, route intraperitoneal; conditions: gerbillinae; procedure, shortened: as §1
[17] = target: T6, 5-hydroxytryptamine receptor 1A (Homo sapiens, UniProt P08908); test: Inhibition of 5HT1A receptor (unknown origin)
T6 sequence (P08908 whole entry): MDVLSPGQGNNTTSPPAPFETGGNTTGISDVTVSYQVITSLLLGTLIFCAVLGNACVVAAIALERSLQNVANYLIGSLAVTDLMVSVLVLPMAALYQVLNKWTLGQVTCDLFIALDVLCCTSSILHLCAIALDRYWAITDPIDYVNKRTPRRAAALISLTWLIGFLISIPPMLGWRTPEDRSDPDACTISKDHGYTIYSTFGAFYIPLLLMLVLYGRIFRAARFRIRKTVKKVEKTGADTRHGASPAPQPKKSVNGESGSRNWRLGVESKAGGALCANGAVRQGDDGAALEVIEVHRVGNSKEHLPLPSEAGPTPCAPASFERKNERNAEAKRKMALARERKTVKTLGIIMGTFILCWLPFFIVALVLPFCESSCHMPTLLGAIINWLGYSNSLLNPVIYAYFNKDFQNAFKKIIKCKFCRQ

[18] = Binding affinity to gerbil NK1 receptor; set-up: species or system Gerbillinae
[19] = Ratio of drug level in brain to serum in gerbil at 3 mg/kg, ip after 36 mins; assay type: ADME, organism-based; set-up: dose 3 mg/kg, route intraperitoneal; conditions: gerbillinae; procedure, shortened: as §1
[20] = target: T3, 5-hydroxytryptamine receptor 2B; test: Inhibition of 5HT2B receptor (unknown origin)
[21] = Ratio of drug level in brain to serum in gerbil at 0.3 mg/kg, ip after 36 mins; assay type: ADME, organism-based; set-up: dose 0.3 mg/kg, route intraperitoneal; conditions: gerbillinae; procedure, shortened: as §1
Gerbillinae [22] = test: Antidepressant activity in gerbil assessed as decrease in immobility time at 0.3 to 3 mg/kg, ip administered for 30 mins prior to testing measured for 6 mins by forced swimming test; assay type: functional, organism-based
[23] = target: 5-hydroxytryptamine receptor 1B (Homo sapiens, UniProt P28222); test: Inhibition of 5HT1B receptor (unknown origin)
[24] = Drug uptake in gerbil serum at 3 mg/kg, ip after 36 mins; assay type: ADME, organism-based; set-up: dose 3 mg/kg, route intraperitoneal; conditions: gerbillinae, read-out: Drug uptake; procedure, shortened: as §2
[25] = Drug uptake in gerbil brain at 0.3 mg/kg, ip after 36 mins; assay type: ADME, organism-based; set-up: dose 0.3 mg/kg, route intraperitoneal; conditions: gerbillinae, read-out: Drug uptake; procedure, shortened: as §2
[26] = Drug uptake in gerbil serum at 30 mg/kg, ip after 36 mins; assay type: ADME, organism-based; set-up: dose 30 mg/kg, route intraperitoneal; conditions: gerbillinae, read-out: Drug uptake; procedure, shortened: as §2

T3 sequence (P41595 whole entry): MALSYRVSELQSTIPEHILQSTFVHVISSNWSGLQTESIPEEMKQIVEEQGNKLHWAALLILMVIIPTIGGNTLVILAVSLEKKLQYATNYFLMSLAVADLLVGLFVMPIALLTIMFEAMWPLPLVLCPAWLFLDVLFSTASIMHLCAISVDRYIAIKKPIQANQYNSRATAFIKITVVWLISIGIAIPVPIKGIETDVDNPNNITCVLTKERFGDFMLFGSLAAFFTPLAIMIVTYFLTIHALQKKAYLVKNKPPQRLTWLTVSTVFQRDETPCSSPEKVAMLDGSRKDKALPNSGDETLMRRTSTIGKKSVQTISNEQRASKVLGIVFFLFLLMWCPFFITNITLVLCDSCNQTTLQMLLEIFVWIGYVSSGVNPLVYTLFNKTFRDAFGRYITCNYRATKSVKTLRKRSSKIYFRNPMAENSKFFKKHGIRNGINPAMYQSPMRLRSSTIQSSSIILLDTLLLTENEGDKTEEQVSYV
T4 sequence (P23975 whole entry): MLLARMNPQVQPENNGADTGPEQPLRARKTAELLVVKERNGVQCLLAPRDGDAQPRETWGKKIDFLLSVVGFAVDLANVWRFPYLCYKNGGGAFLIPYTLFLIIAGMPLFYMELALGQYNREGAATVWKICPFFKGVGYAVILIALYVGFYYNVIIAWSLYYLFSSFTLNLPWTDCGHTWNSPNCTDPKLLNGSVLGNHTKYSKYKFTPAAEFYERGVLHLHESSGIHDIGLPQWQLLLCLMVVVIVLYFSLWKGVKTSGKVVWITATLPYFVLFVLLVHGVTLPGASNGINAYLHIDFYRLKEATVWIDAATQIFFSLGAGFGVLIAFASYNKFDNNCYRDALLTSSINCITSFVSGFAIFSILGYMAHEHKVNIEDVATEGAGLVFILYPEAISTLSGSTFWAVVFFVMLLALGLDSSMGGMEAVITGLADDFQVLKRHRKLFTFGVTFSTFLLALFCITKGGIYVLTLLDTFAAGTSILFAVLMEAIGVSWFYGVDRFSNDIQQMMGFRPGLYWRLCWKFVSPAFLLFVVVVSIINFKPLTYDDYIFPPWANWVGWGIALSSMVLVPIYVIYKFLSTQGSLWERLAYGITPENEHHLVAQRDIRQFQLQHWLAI
T2 sequence (Q01959 whole entry): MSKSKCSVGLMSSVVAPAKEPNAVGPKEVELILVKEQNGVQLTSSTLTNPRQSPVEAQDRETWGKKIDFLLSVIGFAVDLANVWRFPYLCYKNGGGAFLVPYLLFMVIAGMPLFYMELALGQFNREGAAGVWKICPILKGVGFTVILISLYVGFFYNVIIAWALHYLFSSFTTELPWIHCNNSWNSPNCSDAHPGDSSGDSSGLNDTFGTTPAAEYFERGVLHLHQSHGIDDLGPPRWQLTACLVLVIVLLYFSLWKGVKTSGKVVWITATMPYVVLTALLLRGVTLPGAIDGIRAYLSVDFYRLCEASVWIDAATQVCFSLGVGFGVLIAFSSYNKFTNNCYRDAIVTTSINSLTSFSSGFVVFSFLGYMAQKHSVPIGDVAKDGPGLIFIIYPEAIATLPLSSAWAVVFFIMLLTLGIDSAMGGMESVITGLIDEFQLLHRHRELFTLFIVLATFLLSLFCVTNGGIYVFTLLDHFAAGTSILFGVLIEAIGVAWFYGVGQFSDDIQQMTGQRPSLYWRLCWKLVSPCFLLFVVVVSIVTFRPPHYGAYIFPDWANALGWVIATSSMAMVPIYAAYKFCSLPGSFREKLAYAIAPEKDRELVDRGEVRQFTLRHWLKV
Chain of 5-hydroxytryptamine receptor 1B (P28222 whole entry): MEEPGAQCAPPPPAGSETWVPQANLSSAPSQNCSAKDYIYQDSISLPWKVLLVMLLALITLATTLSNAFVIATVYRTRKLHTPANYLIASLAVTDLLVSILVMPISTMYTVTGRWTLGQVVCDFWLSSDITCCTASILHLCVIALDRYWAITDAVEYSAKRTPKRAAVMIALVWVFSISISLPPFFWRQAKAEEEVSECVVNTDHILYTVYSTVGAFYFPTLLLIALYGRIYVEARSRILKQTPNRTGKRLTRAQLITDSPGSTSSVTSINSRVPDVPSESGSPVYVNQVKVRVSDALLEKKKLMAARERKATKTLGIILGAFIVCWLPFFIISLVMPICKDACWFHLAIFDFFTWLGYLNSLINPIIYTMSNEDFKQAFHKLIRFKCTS
Chain of 5-hydroxytryptamine receptor 2A (P28223 whole entry): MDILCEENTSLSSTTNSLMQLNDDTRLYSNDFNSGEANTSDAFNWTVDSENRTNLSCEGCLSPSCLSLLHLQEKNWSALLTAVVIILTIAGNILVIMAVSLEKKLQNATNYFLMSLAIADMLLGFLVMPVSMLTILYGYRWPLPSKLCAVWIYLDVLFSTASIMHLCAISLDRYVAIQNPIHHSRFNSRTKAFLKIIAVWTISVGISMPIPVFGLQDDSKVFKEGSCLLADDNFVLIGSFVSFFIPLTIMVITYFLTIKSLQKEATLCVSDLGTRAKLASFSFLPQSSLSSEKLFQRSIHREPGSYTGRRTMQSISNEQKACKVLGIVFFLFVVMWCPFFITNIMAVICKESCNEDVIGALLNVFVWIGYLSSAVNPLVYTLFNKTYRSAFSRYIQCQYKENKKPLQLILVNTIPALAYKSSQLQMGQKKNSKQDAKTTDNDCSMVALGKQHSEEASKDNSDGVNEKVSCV
Chain of Histamine H1 receptor (Homo sapiens) (P35367 whole entry): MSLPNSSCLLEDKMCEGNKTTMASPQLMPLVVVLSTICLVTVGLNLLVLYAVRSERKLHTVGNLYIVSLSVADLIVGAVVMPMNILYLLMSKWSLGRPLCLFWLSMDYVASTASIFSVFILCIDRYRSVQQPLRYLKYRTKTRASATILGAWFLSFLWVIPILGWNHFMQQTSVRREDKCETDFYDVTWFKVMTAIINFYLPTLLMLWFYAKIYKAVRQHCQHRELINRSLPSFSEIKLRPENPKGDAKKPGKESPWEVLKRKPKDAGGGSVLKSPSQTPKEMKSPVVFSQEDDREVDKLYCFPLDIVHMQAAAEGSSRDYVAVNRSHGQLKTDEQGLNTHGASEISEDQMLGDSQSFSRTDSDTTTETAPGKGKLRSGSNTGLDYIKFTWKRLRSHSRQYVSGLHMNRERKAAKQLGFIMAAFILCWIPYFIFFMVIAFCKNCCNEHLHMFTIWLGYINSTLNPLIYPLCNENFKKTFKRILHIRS
Chain of Sodium-dependent serotonin transporter (P31645 whole entry): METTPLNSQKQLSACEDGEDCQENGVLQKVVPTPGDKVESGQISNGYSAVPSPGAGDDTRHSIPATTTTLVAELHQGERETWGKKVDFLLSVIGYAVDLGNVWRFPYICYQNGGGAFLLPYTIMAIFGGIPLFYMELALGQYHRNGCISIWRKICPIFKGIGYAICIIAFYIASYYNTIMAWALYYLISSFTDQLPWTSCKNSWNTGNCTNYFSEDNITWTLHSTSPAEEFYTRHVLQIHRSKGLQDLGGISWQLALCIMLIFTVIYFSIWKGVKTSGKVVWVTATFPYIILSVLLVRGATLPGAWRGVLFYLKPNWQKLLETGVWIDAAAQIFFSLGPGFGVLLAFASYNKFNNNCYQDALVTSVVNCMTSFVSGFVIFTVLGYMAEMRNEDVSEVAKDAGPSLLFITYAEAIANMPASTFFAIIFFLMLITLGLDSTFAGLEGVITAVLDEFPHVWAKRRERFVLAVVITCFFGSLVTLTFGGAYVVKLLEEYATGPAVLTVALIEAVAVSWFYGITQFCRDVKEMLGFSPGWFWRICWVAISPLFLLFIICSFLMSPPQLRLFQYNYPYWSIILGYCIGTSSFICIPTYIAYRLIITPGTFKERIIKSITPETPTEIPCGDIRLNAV

FC(F)(F)c1cc(COCC2(c3ccccc3)CCNCC2)cc(C(F)(F)F)c1
Kp at 0.6 h [1]: 3.2
IC50 (Substance-K receptor): > 1000 nM
concentration at 0.6 h [2]: 12 nM
inhibition [3]: Active
inhibition (Homo sapiens): Active
concentration at 0.6 h [4]: 880 nM
IC50 [5]: > 1000 nM
inhibition [6]: Active
IC50 [7]: > 1000 nM
IC50 (Neuromedin-K receptor): > 1000 nM
Activity (Gerbillinae [8]): inactive
concentration at 0.6 h [9]: 150 nM
Activity (Gerbillinae [10]): inactive
IC50 [11]: 1 nM
inhibition [12]: Active
concentration at 0.6 h [13]: 8.8 nM
inhibition [14]: Active
IC50 [15]: > 1000 nM
Kp at 0.6 h [16]: 2.3
IC50 [17]: > 1000 nM
IC50 [18]: 2 nM
Kp at 0.6 h [19]: 4.2
IC50 [20]: > 1000 nM
Kp at 0.6 h [21]: 3.2
Activity (Gerbillinae [22]): Active
IC50 [23]: > 1000 nM
concentration at 0.6 h [24]: 210 nM
concentration at 0.6 h [25]: 44 nM
concentration at 0.6 h [26]: 2300 nM
